Most compounds without a hit are left out; they make up all but 5.4% or so of the library.
Ecoli WT expand: growth inhibitors of wild-type E. coli, primary screen, strain BW25113, expanded library, OD600; OD600 absorbance; growth inhibition, % at 100 µM; 98,000 compounds, 0.15% hits;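 active = growth inhibition above about 50% at one test dose, limit read from the data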;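 also: growth measured after 20 h incubation at 37 °C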
HePTP inh: inhibitors of human HePTP phosphatase, primary screen, biochemical, absorbance, leukemia target; Tyrosine-protein phosphatase non-receptor type 7 (Homo sapiens), P35236; recombinant HePTP phosphatase activity, OD absorbance; inhibition, % at 20 µM; 110,000 compounds, 0.64% hits; AID 521, 2006; in the data active = inhibition above about 50%
Target sequence (P35236 whole entry, looked up): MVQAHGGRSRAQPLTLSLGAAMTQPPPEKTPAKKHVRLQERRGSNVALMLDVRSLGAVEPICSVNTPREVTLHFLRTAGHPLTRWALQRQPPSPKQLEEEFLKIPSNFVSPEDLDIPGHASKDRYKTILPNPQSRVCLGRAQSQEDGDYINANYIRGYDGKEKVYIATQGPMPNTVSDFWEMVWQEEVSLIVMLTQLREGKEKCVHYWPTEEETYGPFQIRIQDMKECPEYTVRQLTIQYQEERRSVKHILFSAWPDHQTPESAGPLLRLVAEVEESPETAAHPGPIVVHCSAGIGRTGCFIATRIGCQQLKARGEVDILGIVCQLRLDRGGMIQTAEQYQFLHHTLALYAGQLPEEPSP
PostGolgi ctrl: growth inhibition of yeast control strain, primary screen, counter-screen for post-Golgi transport modulator project; efflux-deficient yeast background strain, growth absorbance A615, 16 h; inhibition, % at 10 µM; 98,000 compounds, 5% hits; AID 738, 2007
PostGolgi yeast: phenotypic screen on post-Golgi transport, primary screen | post-Golgi transport phenotypic cell assay | inhibition, % at 10 µM | 98,000 compounds, 0.9% hits;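 also: yeast cells grown in 1536-well plates; yeast grown about 18 h at 30C before absorbance read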
Ecoli tolC: growth inhibitors of E. coli tolC mutant, primary screen, strain BW25113 ΔtolC::kan, 384-well. OD615. growth inhibition, % at 10 µM (by protocol). 65,000 compounds, 2.2% hits;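 active = growth inhibition at or above a cutoff equal to the mean over every tested compound plus 3 SD, cut at about 60% in these data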;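 also: growth measured after 20 h incubation at 37 °C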
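Test system – E. coli BW25113 ΔtolC::kan, tolC deletion mutant strain · Detection – OD at 615 nm · Buffer or medium – LB with kanamycin 50 µg/mL · Times – 20 h compound exposure of bacteria at 37 °C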
PLAP act: PLAP enzyme activators, biochemical, luminescence, HTS; Alkaline phosphatase, placental type (Homo sapiens), P05187; purified PLAP enzyme, luminescent substrate read-out; stronger effect = higher value; activation fold at 20 µM; 96,000 compounds, 1.2% hits; AID 696, 2007; in the data active = activation fold above about 2
Numbers stand for hits; . = inactive; / = no result shown. Rule as the data show it, unless noted: active = inhibition above about 30%; inactive = the rest.

SMILES	Ecoli WT expand	HePTP inh	PostGolgi ctrl	PostGolgi yeast	Ecoli tolC	PLAP act
COc1ccc(Br)cc1C(=O)O	.	.	.	.	.	.
CCN(CC)C(=O)Cc1cc(C(=O)O)c2ccccc2n1	.	.	.	.	.	.
Clc1cccc(CNCc2ccc3c(c2)OCO3)c1	/	.	/	/	/	/
Cc1nnc(SCC(=O)N2CCC(c3noc4ccc(F)cc34)CC2)s1	.	.	.	.	.	.
CCOC(=O)c1sc(Nc2ccc(C)cc2C)nc1C	.	/	52	.	/	.
COc1cc(OC)cc(-n2nnnc2SCC(=O)Nc2nc3c(s2)CCCC3)c1	.	/	.	.	/	.
COc1ccccc1N1CCN(Cc2cccs2)CC1	.	/	.	.	/	.
Cc1ccc(C)c(N2CCN(C(=O)c3cc4sccc4n3C)CC2)c1	.	.	36	.	76	.
CCN(CC)CCCN(Cc1cc2cc3c(cc2[nH]c1=O)OCCO3)C(=O)Nc1ccc(F)cc1	.	.	.	35	.	.
O=C(c1ccc(COc2c(F)c(F)cc(F)c2F)o1)N1CCN(c2ccc(Cl)cc2)CC1	.	.	.	.	62	.
O=c1[nH]c(NCCCO)nc2c1C1(CCCC1)Cc1ccccc1-2	.	.	.	.	65	.
CCOC(=O)c1cc(C#N)c(Oc2ccc(F)cc2)nc1-c1ccccc1	.	/	37	.	/	.
O=C(CCNS(=O)(=O)c1ccc(Br)s1)N1CCCCC1	.	.	.	.	.	.
O=C(NCc1cc(C(F)(F)F)cc(C(F)(F)F)c1)C1CC(c2c(Cl)cccc2Cl)=NO1 (stereo not drawn)	.	/	.	.	/	.
COc1cccc(-n2nnnc2S(C)(=O)=O)c1	.	/	30.3	.	/	.
O=C1NC(=O)N(c2cccc(Br)c2)C(=O)/C1=C/c1cccs1	/	.	/	/	/	/
CC(C)SC1=NC(C)(C)C=C(/C=C/c2ccc(Cl)cc2Cl)N1	.	/	.	.	/	.
C/C(=N\N=C(/N)SC1CC(=O)N(c2ccc(Br)cc2)C1=O)c1cccs1 (stereo not drawn)	.	/	41	.	/	.
COc1cc(SC)ccc1C(=O)NCc1ccc(C)cc1	.	/	.	44	/	.
O=C(Nc1c(-c2ccccc2)nc2ccccn12)c1ccco1	.	.	.	.	.	.
c1ccc(NCc2nc(-c3ccccc3)no2)cc1	.	.	32	.	.	.
Cc1nnc2n(Cc3ccccc3)c(=O)c3c4c(sc3n12)COC(C(C)C)C4 (stereo not drawn)	.	.	71	.	.	.
COc1cc(Cc2nc3ccc(S(=O)(=O)N4CCOCC4)cc3[nH]2)cc(OC)c1OC	.	/	.	.	/	.
CCCN1CCN(CCCNC(=O)CCNC(=O)Cn2ccc3ccccc3c2=O)CC1	.	/	.	.	/	.
CCc1[nH]c(=O)c(C#N)c2c1CCCC2	.	.	32	.	.	.
SMILES	Ecoli WT expand	HePTP inh	PostGolgi ctrl	PostGolgi yeast	Ecoli tolC	PLAP act
CC12CN3CCN(CC(C3)C1(O)CN1CCCCC1)C2 (stereo not drawn)	.	.	.	.	.	.
COc1cc(C2C(C(=O)c3ccco3)=C(O)C(=O)N2c2cc(C)on2)cc(Br)c1O (stereo not drawn)	.	.	.	.	.	.
CCSc1nnc(Cc2cc(=O)[nH]c(=O)[nH]2)n1-c1ccc(Cl)cc1	/	.	/	/	.	/
CC(=O)n1cc(/C=C2\N=C(c3ccccc3F)OC2=O)c2ccccc21	/	.	/	/	/	/
Cn1c(SCc2nc3ccccc3[nH]2)nnc1-c1cccs1	.	.	.	.	.	.
CC(C)OC(=O)c1c(-c2ccccc2)csc1NC(=O)CCC(=O)O	/	.	/	/	/	/
Clc1ccc(CSc2nnc(Cn3cnc4ccccc43)o2)cc1	.	.	.	.	.	.
Cc1csc(NC(=O)CSc2nnc(C)s2)n1	.	.	.	.	.	.
Cc1sc2ncnc(SCC(=O)N3CCC(c4noc5ccc(F)cc45)CC3)c2c1C	.	/	91	83	/	.
